{"source": "paper PMC11310838", "about": "(RSC Advances, 2024)", "key": {"[1]": {"molecular_target": "EGFR kinase (Homo sapiens, UniProt P00533)", "sequence (P00533 25-1210)": "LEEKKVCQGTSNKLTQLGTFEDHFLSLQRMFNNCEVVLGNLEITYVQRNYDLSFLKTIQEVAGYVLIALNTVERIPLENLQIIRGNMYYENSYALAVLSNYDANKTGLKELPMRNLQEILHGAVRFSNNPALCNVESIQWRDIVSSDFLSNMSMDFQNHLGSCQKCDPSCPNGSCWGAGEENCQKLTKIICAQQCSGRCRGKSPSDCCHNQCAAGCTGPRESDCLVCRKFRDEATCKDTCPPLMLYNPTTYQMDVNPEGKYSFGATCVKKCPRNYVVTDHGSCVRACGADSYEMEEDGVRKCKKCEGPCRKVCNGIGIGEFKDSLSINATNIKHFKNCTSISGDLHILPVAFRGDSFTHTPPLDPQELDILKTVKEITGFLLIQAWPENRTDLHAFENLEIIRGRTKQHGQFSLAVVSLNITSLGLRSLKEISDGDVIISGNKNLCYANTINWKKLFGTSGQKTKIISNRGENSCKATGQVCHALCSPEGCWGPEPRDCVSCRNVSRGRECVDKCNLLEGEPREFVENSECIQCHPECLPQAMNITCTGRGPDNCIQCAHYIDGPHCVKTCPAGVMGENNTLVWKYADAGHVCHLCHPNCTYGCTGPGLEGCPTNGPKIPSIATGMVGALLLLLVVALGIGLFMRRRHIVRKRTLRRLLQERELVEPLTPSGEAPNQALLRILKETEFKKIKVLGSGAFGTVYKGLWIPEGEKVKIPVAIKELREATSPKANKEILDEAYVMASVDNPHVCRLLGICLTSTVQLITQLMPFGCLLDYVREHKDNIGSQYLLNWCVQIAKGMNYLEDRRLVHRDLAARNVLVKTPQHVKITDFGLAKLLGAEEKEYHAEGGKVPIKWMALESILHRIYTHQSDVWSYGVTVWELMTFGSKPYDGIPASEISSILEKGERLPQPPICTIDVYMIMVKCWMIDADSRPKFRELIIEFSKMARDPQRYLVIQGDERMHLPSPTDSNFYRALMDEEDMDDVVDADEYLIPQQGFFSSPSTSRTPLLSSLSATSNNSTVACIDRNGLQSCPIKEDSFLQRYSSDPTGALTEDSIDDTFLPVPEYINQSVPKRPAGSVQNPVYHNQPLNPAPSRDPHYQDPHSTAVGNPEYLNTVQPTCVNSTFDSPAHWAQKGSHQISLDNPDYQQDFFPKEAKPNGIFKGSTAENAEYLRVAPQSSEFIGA", "experiment": "EGFR kinase inhibitory assay", "format": "biochemical"}, "[2]": {"tested_on": "HCT116 cell line", "experiment": "Sulforhodamine B", "format": "cell-based, human", "in_short": "(§1)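 Carcinoma lines came from the National Cancer Institute, Cairo, and were grown as monolayers in DMEM with 10% FBS and 1% penicillin–streptomycin. Final DMSO was ≤0.1% (v/v). Cells were treated for 48 h either at a single 100 μM dose (% growth inhibition) or at 0, 6.25, 12.5, 25 and 50 μM. SRB staining was read at 570 nm as % viability. IC50 came from dose–response curve fitting.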"}, "[3]": {"tested_on": "HCT-116 cells", "experiment": "RT-PCR of apoptosis-related genes", "format": "cell-based, human", "conditions": "HCT-116, IC50 = 8.5 μM, 48 h, untreated control = 1", "in_short": "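HCT-116 cells were exposed to the test compound for 48 h, alongside untreated cells. Relative expression of apoptosis-related genes was measured by real-time PCR. Ct values were normalised to β-actin, and untreated control was set to fold change = 1. Data are the mean ± SD of 3 independent runs.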"}, "[4]": {"tested_on": "HDF cell line (Human Dermal Fibroblasts)", "experiment": "Sulforhodamine B", "format": "cell-based", "conditions": "Homo sapiens, HDF, 48 h, read-out: Percentage of cell growth inhibition at [100 μM] HDF", "in_short": "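Normal human dermal fibroblasts came from the National Cancer Institute, Cairo. Final DMSO was ≤0.1% (v/v). Cells were exposed to the test compound at a single 100 μM dose for 48 h. Growth inhibition was measured by the sulforhodamine-B method, with absorbance read at 570 nm and expressed as percentage of cell viability.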"}, "[5]": {"tested_on": "HCT-116 cells", "experiment": "DNA content-flow cytometry cell cycle analysis", "format": "cell-based, human", "conditions": "HCT-116, treated at IC50 = 8.5 μM, 48 h; control 3.77%"}, "[6]": {"tested_on": "MCF7 cell line", "experiment": "Sulforhodamine B", "format": "cell-based, human", "conditions": "Homo sapiens, MCF7, 48 h", "in_short": "as §1"}, "[7]": {"tested_on": "cancer cell lines (HCT116, HEPG2, MCF7)", "experiment": "SRB single-dose screen, summary over cancer cell lines", "format": "cell-based", "conditions": "Homo sapiens, 48 h, read-out: percentage of cell growth inhibition on the cancer cell lines", "in_short": "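Human carcinoma lines grown as monolayers in DMEM with 10% FBS and 1% penicillin–streptomycin. Each test compound was applied once at 100 μM for 48 h, with final DMSO at most 0.1% (v/v) in control and treated wells. Growth was measured by sulforhodamine-B staining, with OD read at 570 nm. Percentage growth inhibition was calculated from viability relative to the untreated control.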"}, "[8]": {"tested_on": "HEPG2 cell line", "experiment": "Sulforhodamine B", "format": "cell-based, human", "conditions": "Homo sapiens, HepG2, 48 h", "in_short": "as §1"}, "[9]": {"tested_on": "HCT-116 cells", "experiment": "Annexin V/PI staining flow cytometry", "format": "cell-based, human", "conditions": "HCT-116, treated at IC50 = 8.5 μM, 48 h"}}, "note": "Where two headings read alike, the source gives them in different places.", "data": [{"compound": "Cc1nc(NN=Cc2ccccc2OCC(=O)N2CCN(C(=O)COc3ccccc3C=NNc3nc(C)c(N=Nc4ccc(Br)cc4)s3)CC2)sc1N=Nc1ccc(Br)cc1", "note": "[Compound 9i, 1,1′-(Piperazine-1,4-diyl)bis(2-(2-(((4-methyl-5-(4-bromophenylazo)thiazol-2-yl)hydrazono)-methyl)phenoxy)ethanone)]", "values": [{"measurement": "IC50", "setting": "[1]", "value": "0.0012 ± 5e-05", "unit": "µM"}, {"measurement": "% of EGFR inhibition", "setting": "[1]; concentration not given, average of three replicates", "value": "97.5 ± 2.1", "unit": "%"}, {"measurement": "IC50", "setting": "[2]; Homo sapiens, HCT-116, 48 h, read-out: IC50 (μM) ± SD HCT116, 48 h treatment, SRB", "value": 8.5, "unit": "µM"}, {"measurement": "inhibition at 100 µM", "setting": "[2]; Homo sapiens, HCT-116, 48 h, read-out: Percentage of cell growth inhibition at [100 μM] HCT116", "value": "89.6 ± 5.3", "unit": "%"}, {"measurement": "IC50", "setting": "[2]; read-out: IC50 (μM) ± SD HCT116, 48 h treatment, SRB", "value": "8.51 ± 2.5", "unit": "µM"}, {"measurement": "Bcl-2 expression fold change", "setting": "[3]; downregulated", "value": 0.76, "unit": "fold change"}, {"measurement": "P53 fold change", "setting": "[3]; upregulated", "value": 10.87, "unit": "fold change"}, {"measurement": "caspase-3 level fold change", "setting": "[3]; upregulated", "value": 9.87, "unit": "fold change"}, {"measurement": "caspase-8 level fold change", "setting": "[3]; upregulated", "value": 7.6, "unit": "fold change"}, {"measurement": "caspase-9 level fold change", "setting": "[3]; upregulated", "value": 11.6, "unit": "fold change"}, {"measurement": "inhibition at 100 µM", "setting": "[4]", "value": "71.6 ± 17.3", "unit": "%"}, {"measurement": "cell population at the P2 phase", "setting": "[5]", "value": 51.89, "unit": "%"}, {"measurement": "IC50", "setting": "[6]; read-out: IC50 (μM) ± SD MCF7", "value": "13 ± 2.8", "unit": "µM"}, {"measurement": "inhibition at 100 µM", "setting": "[6]; read-out: Percentage of cell growth inhibition at [100 μM] MCF7", "value": "89.9 ± 2.3", "unit": "%"}, {"measurement": "inhibition at 100 µM", "setting": "[7]", "value": "> 80", "unit": "%"}, {"measurement": "IC50", "setting": "[8]; read-out: IC50 (μM) ± SD HEPG2", "value": "22 ± 2.9", "unit": "µM"}, {"measurement": "inhibition at 100 µM", "setting": "[8]; read-out: Percentage of cell growth inhibition at [100 μM] HEPG2", "value": "91 ± 3.56", "unit": "%"}, {"measurement": "induction of apoptotic cell death vs untreated control", "setting": "[9]", "value": 4.16, "unit": "fold"}, {"measurement": "induction of necrosis cell death vs untreated control", "setting": "[9]", "value": 4.79, "unit": "fold"}, {"measurement": "early apoptosis", "setting": "[9]; control 1.69%", "value": 0.54, "unit": "%"}, {"measurement": "late apoptosis", "setting": "[9]; control 2.36%", "value": 16.31, "unit": "%"}, {"measurement": "total apoptosis", "setting": "[9]; control 4.05%", "value": 16.85, "unit": "%"}]}]}
